Molecules are shown by their SMILES. The campaign covered roughly 2,500 compounds. About 1,200 (48%) were called active. So high a share suggests a set chosen from earlier hits. Some of the results follow. Unmarked numbers belong to inactive results.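 Rule for the calls: active = mean activation above the low control average plus 3 SD, as set in the primary screen (cut at about 12% in these data); inactive = the rest.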

This test has as its target Troponin I, cardiac muscle (Homo sapiens) + Troponin T, cardiac muscle (Homo sapiens) + Troponin C, slow skeletal and cardiac muscles (Homo sapiens) (UniProt P19429+P45379+P63316). In words: calcium sensitizers of cardiac thin filaments – biochemical, IANBD-TnC fluorescence, triplicate, confirmation (AID 504383).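 Note: 0% = DMSO at 0.472 mM calcium and 100% = DMSO at 2.9 mM calcium.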 Particulars: IANBD-labeled cardiac RTF, Ca2+ sensitivity fluorescence; at 7.2 µM; active compounds read high; scaled from EC20 to saturating calcium; tested at EC20 calcium, 0.472 mM. In short, it runs like this:
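Material: labelled regulated thin filaments; Reagent: 0.472 mM calcium; Incubation: 15 min compound incubation with filaments at 25 °C; Detection: filament fluorescence intensity; Evaluation: fluorescence increase normalised to calcium controls; Benchmarks: low control EC20 calcium, high control EC100 calcium.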
As to `CC1CC(C)CN(S(=O)(=O)N2CCCC(C(=O)NC3CCCCC3)C2)C1` (stereo not drawn), the activation is 219% (active).

Turning to `CN(/N=C/c1ccc(N(C)C)cc1)C1=NS(=O)(=O)c2ccccc21`, the activation is 32.9% (active).

As to `Brc1ccc(-c2cn3nc4c(nc3n2)CCCC4)cc1`, the activation was 22.8% (active).

Take `COC(=O)c1ccc2c(c1)NC1=C(C(=O)CC(C)(C)C1)C(c1ccncc1)N2` (stereo not drawn): the activation is 9.24%.

`COc1ccc2[nH]c3c(c2c1)CCNC3c1ccc([N+](=O)[O-])o1` (stereo not drawn): the activation was 2.79%.

`CN(/N=C/c1ccc(-c2ccc([N+](=O)[O-])cc2)o1)c1ccccc1`: the activation is 30.8% (active).

With `COc1ccccc1CNC(=O)COC(=O)c1cccc(S(=O)(=O)N2CCOCC2)c1`, the activation is 6.73%.

With `COc1cccc(C(=O)NC2CC3CCCC(C2)N3CC(=O)Nc2ccc(N(C)C)cc2)c1` (stereo not drawn), the activation was 21.3% (active).

For `O=C(Nc1ccccc1)NC1CS(=O)(=O)CC1O` (stereo not drawn), the activation is 149% (active).

Regarding `O=C(NCC1CCCO1)c1ccc2c(c1)C(=O)N(c1cccc([N+](=O)[O-])c1)C2=O` (stereo not drawn), the activation is 31.3% (active).

On to `CCOc1ccc(NC(=O)/C(C#N)=C/c2ccc(N3CCCC3)c(C)c2)cc1`, for which the activation is 2.19%.

Turning to `CN1CCN(CCNC(=O)Nc2ccc(Cl)cc2)CC1`, the activation was 13.4% (active).

As to `C[C@H](CO)N1C[C@H](C)[C@@H](CN(C)C(=O)Nc2ccc(F)cc2)Oc2ccc(NS(C)(=O)=O)cc2C1=O`, the activation is 9.89%.

For `O=C(O)CSc1ncnc2scc(-c3ccc(Br)cc3)c12`, the activation is 11.7% (active).

As to `Cc1ccc2nc3nc(NCC4CCCO4)c(C(=O)NC4CCCC4)cc3c(=O)n2c1` (stereo not drawn), the activation was 12.9% (active).

Regarding `Nc1ccc2nc(-c3ccccc3)cnc2c1`, the activation was 83.1% (active).

For `CCOc1ccc2cc(/C=C/C(=O)c3ccco3)c(Cl)nc2c1`, the activation was 4.88%.

Consider `O=C1/C(=C/c2cccnc2)SC(=S)N1N1CCOCC1`, for which the activation was 12.4% (active).

In the case of `COC(=O)C1=COC(C)C2CN3CCc4c([nH]c5ccccc45)C3CC12` (stereo not drawn), the activation was 12.5% (active).

For `N#C/C(=C/c1ccc(N2CCCCCC2)o1)c1cccc(F)c1`, the activation is 99.3% (active).

For the molecule `O=C(N/N=C/c1cccc([N+](=O)[O-])c1)c1cnccn1`, the activation is 3.15%.

For `Cc1cnc(C(=O)Nc2nnc(SCc3c(Cl)cccc3Cl)s2)cn1`, the activation was 15% (active).

Turning to `N#Cc1ccccc1NC(=O)CNc1ccc(Cl)c(C(F)(F)F)c1`, the activation was 8.37%.

As for `CCOc1ccccc1N(CC(=O)Nc1ccc(OC)c(OC)c1)S(=O)(=O)c1ccccc1`, the activation is 5.99%.

On to `Cc1cc(=O)c2c([nH]1)c(C)cc1[nH]c(C)c(C)c12`, for which the activation was 9.89%.

On to `CCOC(=O)/C(C#N)=C(C)/C=C1\Sc2ccccc2N1CC`, for which the activation is 11.9% (active).

`Cc1ccc(N/C=C2/Sc3ccccc3NC2=O)cc1`: the activation was 9.19%.

`O=C1c2cccc3c(N4CCCCC4)ccc(c23)C(=O)N1c1cccc(O)c1`: the activation is 33.3% (active).

For `O=C(c1cn(-c2ccccc2)nc1-c1ccc(Br)cc1)N1CCOCC1`, the activation is 16.9% (active).

Turning to `O=C(NCc1ccc(Cl)cc1)C1CCN(c2cnccn2)CC1`, the activation is 68.5% (active).

For the molecule `O=C1NCCN1c1ncc([N+](=O)[O-])s1`, the activation is 19.6% (active).

Turning to `N#C/C(=C/c1ccc(N2CCCCCC2)o1)c1ccc(Cl)cc1`, the activation is 38.8% (active).

Take `O=C1/C(=C/c2c[nH]c3ccccc23)CCC/C1=C\c1c[nH]c2ccccc12`: the activation is 7.19%.

Turning to `CCOC(=O)COc1c(Cl)cc(C2NC(=S)NC(c3ccccc3)=C2C(C)=O)cc1OC` (stereo not drawn), the activation is 10.2%.

Take `Oc1ccc(-c2c(C3=CCCCC3)sc3ccccc23)cc1`: the activation is 125% (active).

Take `CCOc1cc(N(CC)CC)ccc1/C=C(/C#N)c1nc2ccccc2[nH]1`: the activation is 5.8%.

In the case of `CCCCn1c(=O)[nH]c2nc3cc(N)ccc3nc2c1=O`, the activation is 0.26%.

Consider `CCN1CCN(Cc2c(O)ccc3c2O/C(=C\c2ccc(C)cc2)C3=O)CC1`, for which the activation was 5.39%.

Regarding `N#C/C(=C\c1ccc(Sc2ccc(Cl)cc2)o1)c1nc2ccccc2[nH]1`, the activation was 7.23%.

For the molecule `COc1ccc(-c2cc3ncc(-c4ccccc4)c(N)n3n2)cc1`, the activation was 15.2% (active).

Consider `Cc1oc2c(cc(NS(=O)(=O)c3ccc(C(C)C)cc3)c3ccccc32)c1C(=O)O`, for which the activation was 9.7%.

Consider `O=C(Cc1ccccc1Cl)Nc1cccnc1`, for which the activation was 22.6% (active).

As for `COc1cccc(CNC(=O)CCS(=O)(=O)c2cc3c(cc2C)NC(=O)CO3)c1`, the activation is 7.4%.

Turning to `N#C/C(=C/c1ccc(N2CCCCC2)o1)C(=O)Nc1ccc2ccccc2c1`, the activation was 171% (active).

For the molecule `Cn1c(=O)c(NCCc2ccccc2)c2c3c(cccc31)C(=O)c1ccccc1-2`, the activation was 2.98%.

For `O=C(O)CN1C(=O)c2cccc3c(Br)ccc1c23`, the activation was 89% (active).

For the molecule `C=CCOc1ccccc1CNc1cccc(F)c1`, the activation is 7.46%.

With `CCCCC1OC2(C)OC(=N)C1(C#N)C(C#N)(C#N)C2c1ccccc1` (stereo not drawn), the activation was 8.3%.

Consider `Cc1ccc(Cn2cc(CCC(=O)O)c3ccccc32)cc1`, for which the activation was 16.7% (active).

Turning to `Nc1ccn([C@H]2C[C@H](O)[C@@H](CO)O2)c(=O)n1`, the activation was 11.1%.

For the molecule `Cn1cc(/C=C2\SC(=S)N(NC(=O)c3ccccc3Cl)C2=O)c2ccccc21`, the activation is 23.3% (active).

Consider `COc1ccc(/C=c2\s/c(=C/C(=O)c3ccc(C)cc3)[nH]c2=O)cc1OC`, for which the activation was 1.66%.

On to `CS(=O)(=O)N(CC(=O)O)Cc1cccc(CN(CC(=O)O)S(C)(=O)=O)c1`, for which the activation is 9.58%.

Turning to `COc1ccc(N=Nc2nc3ccc(Br)cc3n2C)cc1`, the activation is 10.6%.

Consider `O=C(COC(=O)C1CCCCC1)Nc1ccc([N+](=O)[O-])cc1`, for which the activation is 82.4% (active).

In the case of `O=C(c1ccccc1Nc1ccc(SC(F)F)cc1)N1CCCCC1`, the activation is 5.45%.

Consider `COc1ccc2c(n1)Sc1nc3ccccc3nc1N2`, for which the activation was 6.52%.

For `CCN(CC)c1nc2ccccc2nc1C(C#N)C(=O)NCCc1ccccc1` (stereo not drawn), the activation was 532% (active).

As for `O=C(Nc1ccccc1)c1ccc(NCCc2ccccc2)c([N+](=O)[O-])c1`, the activation was 5.71%.

Turning to `N=C1/C(=C\c2coc3ccccc3c2=O)C(=O)N=C2SC(c3ccncc3)=NN12`, the activation was 22.9% (active).

With `O=C(c1ccc(Cn2cc([N+](=O)[O-])cn2)o1)N1N=C(C(F)F)CC1(O)C(F)F` (stereo not drawn), the activation was 14.1% (active).

Turning to `CN1CCCc2cc3c(C(F)(F)F)cc(=O)oc3nc21`, the activation is 10.7%.

Regarding `Cc1ccc(C2NC(=O)c3c(sc4c3CCN(C)C4)N2)o1` (stereo not drawn), the activation was 12.6% (active).

(Values after PubChem BioAssay AID504383 (The Scripps Research Institute Molecular Screening Center, 2011).)
